ChEMBL document CHEMBL1649355, “Synthesis and biological evaluation of novel 2,4-disubstituted-1,3-thiazoles as anti-Candida spp. agents” (2011)
In brackets after ≈: the same amount, converted by molar mass.

Experiments:
[1] = test system: [Candida] sake; test: Antifungal activity against Candida sake after 24 hrs by broth microdilution method; conditions: Fermentozyma sake
[2] = test system: Nakaseomyces glabratus; test: Antifungal activity against Candida glabrata after 24 hrs
[3] = test system: Candida tropicalis; test: Antifungal activity against Candida tropicalis after 24 hrs by broth microdilution method
[4] = test system: Pichia kudriavzevii; test: Antifungal activity against Candida krusei after 24 hrs by broth microdilution method
[5] = test system: Candida albicans; test: Antifungal activity against Candida albicans after 24 hrs by broth microdilution method
[6] = test system: Nakaseomyces glabratus; test: Antifungal activity against Candida glabrata after 24 hrs by MTT assay; format: functional
How it was run: (§1)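 Broth microdilution in Sabouraud dextrose broth per NCCLS guidance, tested against clinical Candida isolates (20 strains across species). Compounds dissolved in DMSO and serially diluted to final concentrations of 0.125–256. Inoculum 10³/mL. Each plate carried fungus-only and medium-only controls. Incubated 24 h at 37 °C. MIC reported as range per species.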

[7] = test system: Pichia kudriavzevii; test: Antifungal activity against Candida krusei after 24 hrs by MTT assay; format: functional
How it was run: as §1

[8] = test system: Candida albicans; test: Antifungal activity against Candida albicans after 24 hrs by MTT assay; format: functional
How it was run: as §1

[9] = test system: [Candida] sake; test: Antifungal activity against Candida sake after 24 hrs by MTT assay; format: functional; conditions: Fermentozyma sake
How it was run: as §1

[10] = test system: Candida tropicalis; test: Antifungal activity against Candida tropicalis after 24 hrs by MTT assay; format: functional
How it was run: as §1

Row | SMILES | MIC [1] | MIC [2] | MIC [3] | MIC [4] | MIC [5] | MIC [6] | MIC [7] | MIC [8] | MIC [9] | MIC [10]
1 | Cc1ccc(-c2csc(N/N=C\c3ccco3)n2)cc1 | 16 µg/mL (≈ 56.5 µM) | 4 µg/mL (≈ 14.1 µM) | 64 µg/mL (≈ 226 µM) | 32 µg/mL (≈ 113 µM) | 0.5 µg/mL (≈ 1.76 µM) |  |  |  |  | 
2 | COc1ccc(-c2csc(N/N=C\c3ccco3)n2)cc1 | 32 µg/mL (≈ 107 µM) | 4 µg/mL (≈ 13.4 µM) | 64 µg/mL (≈ 214 µM) | 16 µg/mL (≈ 53.4 µM) | 0.5 µg/mL (≈ 1.67 µM) |  |  |  |  | 
3 | C/C(=N/Nc1nc(-c2ccc(C)cc2)cs1)c1ccco1 | 32 µg/mL (≈ 108 µM) | 4 µg/mL (≈ 13.5 µM) | 64 µg/mL (≈ 215 µM) | 64 µg/mL (≈ 215 µM) | 0.5 µg/mL (≈ 1.68 µM) |  |  |  |  | 
4 | COc1ccc(-c2csc(N/N=C(/C)c3ccco3)n2)cc1 | 16 µg/mL (≈ 51.1 µM) | 4 µg/mL (≈ 12.8 µM) | 128 µg/mL (≈ 408 µM) | 16 µg/mL (≈ 51.1 µM) | 0.5 µg/mL (≈ 1.6 µM) |  |  |  |  | 
5 | Cc1ccc(-c2csc(N/N=C\c3cccs3)n2)cc1 | 8 µg/mL (≈ 26.7 µM) | 0.5 µg/mL (≈ 1.67 µM) | 64 µg/mL (≈ 214 µM) | 16 µg/mL (≈ 53.4 µM) | 4 µg/mL (≈ 13.4 µM) |  |  |  |  | 
6 | COc1ccc(-c2csc(N/N=C\c3cccs3)n2)cc1 | 32 µg/mL (≈ 101 µM) | 0.5 µg/mL (≈ 1.59 µM) | 128 µg/mL (≈ 406 µM) | 64 µg/mL (≈ 203 µM) | 0.125 µg/mL (≈ 0.396 µM) |  |  |  |  | 
7 | C/C(=N/Nc1nc(-c2ccc(C)cc2)cs1)c1cccs1 | 32 µg/mL (≈ 102 µM) | 2 µg/mL (≈ 6.38 µM) | 128 µg/mL (≈ 408 µM) | 32 µg/mL (≈ 102 µM) | 0.5 µg/mL (≈ 1.6 µM) |  |  |  |  | 
8 | COc1ccc(-c2csc(N/N=C(/C)c3cccs3)n2)cc1 | 32 µg/mL (≈ 97.1 µM) | 2 µg/mL (≈ 6.07 µM) | 8 µg/mL (≈ 24.3 µM) | 64 µg/mL (≈ 194 µM) | 0.125 µg/mL (≈ 0.379 µM) |  |  |  |  | 
9 | C/C(=N/Nc1nc(-c2ccc(C)cc2)cs1)c1ccccn1 | 32 µg/mL (≈ 104 µM) | 4 µg/mL (≈ 13 µM) | 64 µg/mL (≈ 208 µM) | 64 µg/mL (≈ 208 µM) | 2 µg/mL (≈ 6.48 µM) |  |  |  |  | 
10 | COc1ccc(-c2csc(N/N=C(/C)c3ccccn3)n2)cc1 | 32 µg/mL (≈ 98.6 µM) | 8 µg/mL (≈ 24.7 µM) | 64 µg/mL (≈ 197 µM) | 16 µg/mL (≈ 49.3 µM) | 0.5 µg/mL (≈ 1.54 µM) |  |  |  |  | 
11 | Cc1ccc(-c2csc(N/N=C\c3cccnc3)n2)cc1 | 16 µg/mL (≈ 54.4 µM) | 0.5 µg/mL (≈ 1.7 µM) | 128 µg/mL (≈ 435 µM) | 32 µg/mL (≈ 109 µM) | 0.125 µg/mL (≈ 0.425 µM) |  |  |  |  | 
12 | COc1ccc(-c2csc(N/N=C\c3cccnc3)n2)cc1 | 16 µg/mL (≈ 51.5 µM) | 16 µg/mL (≈ 51.5 µM) | 64 µg/mL (≈ 206 µM) | 32 µg/mL (≈ 103 µM) | 4 µg/mL (≈ 12.9 µM) |  |  |  |  | 
13 | C/C(=N/Nc1nc(-c2ccc(C)cc2)cs1)c1cccnc1 | 16 µg/mL (≈ 51.9 µM) | 2 µg/mL (≈ 6.48 µM) | 16 µg/mL (≈ 51.9 µM) | 64 µg/mL (≈ 208 µM) | 0.5 µg/mL (≈ 1.62 µM) |  |  |  |  | 
14 | COc1ccc(-c2csc(N/N=C(/C)c3cccnc3)n2)cc1 | 32 µg/mL (≈ 98.6 µM) | 8 µg/mL (≈ 24.7 µM) | 128 µg/mL (≈ 395 µM) | 128 µg/mL (≈ 395 µM) | 8 µg/mL (≈ 24.7 µM) |  |  |  |  | 
15 | Cc1ccc(-c2csc(N/N=C\c3ccncc3)n2)cc1 | 32 µg/mL (≈ 109 µM) | 4 µg/mL (≈ 13.6 µM) | 64 µg/mL (≈ 217 µM) | 128 µg/mL (≈ 435 µM) | 0.5 µg/mL (≈ 1.7 µM) |  |  |  |  | 
16 | COc1ccc(-c2csc(N/N=C\c3ccncc3)n2)cc1 | 32 µg/mL (≈ 103 µM) | 0.5 µg/mL (≈ 1.61 µM) | 16 µg/mL (≈ 51.5 µM) | 16 µg/mL (≈ 51.5 µM) | 0.125 µg/mL (≈ 0.403 µM) |  |  |  |  | 
17 | C/C(=N/Nc1nc(-c2ccc(C)cc2)cs1)c1ccncc1 | 32 µg/mL (≈ 104 µM) | 4 µg/mL (≈ 13 µM) | 32 µg/mL (≈ 104 µM) | 32 µg/mL (≈ 104 µM) | 0.5 µg/mL (≈ 1.62 µM) |  |  |  |  | 
18 | COc1ccc(-c2csc(N/N=C(/C)c3ccncc3)n2)cc1 | 16 µg/mL (≈ 49.3 µM) | 4 µg/mL (≈ 12.3 µM) | 32 µg/mL (≈ 98.6 µM) | 128 µg/mL (≈ 395 µM) | 0.5 µg/mL (≈ 1.54 µM) |  |  |  |  | 
19 | Cc1ccc(-c2csc(N/N=C\c3cccc4ccccc34)n2)cc1 | 32 µg/mL (≈ 93.2 µM) | 16 µg/mL (≈ 46.6 µM) | 16 µg/mL (≈ 46.6 µM) | 16 µg/mL (≈ 46.6 µM) | 2 µg/mL (≈ 5.82 µM) |  |  |  |  | 
20 | COc1ccc(-c2csc(N/N=C\c3cccc4ccccc34)n2)cc1 | 16 µg/mL (≈ 44.5 µM) | 2 µg/mL (≈ 5.56 µM) | 64 µg/mL (≈ 178 µM) | 32 µg/mL (≈ 89 µM) | 4 µg/mL (≈ 11.1 µM) |  |  |  |  | 
21 | C/C(=N/Nc1nc(-c2ccc(C)cc2)cs1)c1ccc2ccccc2c1 | 16 µg/mL (≈ 44.8 µM) | 0.5 µg/mL (≈ 1.4 µM) | 4 µg/mL (≈ 11.2 µM) | 32 µg/mL (≈ 89.5 µM) | 2 µg/mL (≈ 5.59 µM) |  |  |  |  | 
22 | COc1ccc(-c2csc(N/N=C(/C)c3ccc4ccccc4c3)n2)cc1 | 16 µg/mL (≈ 42.8 µM) | 2 µg/mL (≈ 5.36 µM) | 64 µg/mL (≈ 171 µM) | 256 µg/mL (≈ 685 µM) | 2 µg/mL (≈ 5.36 µM) |  |  |  |  | 
23 | Cc1ccc(-c2csc(N/N=C\c3ccc4c(c3)OCO4)n2)cc1 | 8 µg/mL (≈ 23.7 µM) | 4 µg/mL (≈ 11.9 µM) | 16 µg/mL (≈ 47.4 µM) | 64 µg/mL (≈ 190 µM) | 0.125 µg/mL (≈ 0.37 µM) |  |  |  |  | 
24 | COc1ccc(-c2csc(N/N=C\c3ccc4c(c3)OCO4)n2)cc1 | 8 µg/mL (≈ 22.6 µM) | 4 µg/mL (≈ 11.3 µM) | 64 µg/mL (≈ 181 µM) | 64 µg/mL (≈ 181 µM) | 0.5 µg/mL (≈ 1.41 µM) |  |  |  |  | 
25 | Cc1ccc(-c2csc(N/N=C\c3c[nH]c4ccccc34)n2)cc1 | 32 µg/mL (≈ 96.3 µM) | 4 µg/mL (≈ 12 µM) | 64 µg/mL (≈ 193 µM) | 32 µg/mL (≈ 96.3 µM) | 0.125 µg/mL (≈ 0.376 µM) |  |  |  |  | 
26 | COc1ccc(-c2csc(N/N=C\c3c[nH]c4ccccc34)n2)cc1 | 8 µg/mL (≈ 23 µM) | 0.5 µg/mL (≈ 1.44 µM) | 64 µg/mL (≈ 184 µM) | 64 µg/mL (≈ 184 µM) | 32 µg/mL (≈ 91.8 µM) |  |  |  |  | 
27 | C/C(=N/Nc1nc(-c2ccc(C)cc2)cs1)c1cc2ccccc2oc1=O |  |  |  |  |  | 0.5 µg/mL (≈ 1.33 µM) | 128 µg/mL (≈ 341 µM) | 0.125 µg/mL (≈ 0.333 µM) | 32 µg/mL (≈ 85.2 µM) | 128 µg/mL (≈ 341 µM)
28 | COc1ccc(-c2csc(N/N=C(/C)c3cc4ccccc4oc3=O)n2)cc1 | 32 µg/mL (≈ 81.7 µM) | 2 µg/mL (≈ 5.11 µM) | 2 µg/mL (≈ 5.11 µM) | 32 µg/mL (≈ 81.7 µM) | 2 µg/mL (≈ 5.11 µM) |  |  |  |  | 
29 | Clc1ccccc1C(c1ccccc1)(c1ccccc1)n1ccnc1 [CLOTRIMAZOLE] | 16 µg/mL (≈ 46.4 µM) | 2 µg/mL (≈ 5.8 µM) |  |  | 2 µg/mL (≈ 5.8 µM) |  |  |  |  | 
30 | OC(Cn1cncn1)(Cn1cncn1)c1ccc(F)cc1F [FLUCONAZOLE] | 32 µg/mL (≈ 104 µM) | 4 µg/mL (≈ 13.1 µM) | 4 µg/mL (≈ 13.1 µM) | 8 µg/mL (≈ 26.1 µM) | 4 µg/mL (≈ 13.1 µM) |  |  |  |  | 
